Measurements taken from ChEMBL document CHEMBL1649091, “Flavonoids with an oligopolysulfated moiety: a new class of anticoagulant agents” (J Med Chem, 2011).
The source made the active and inactive calls. The calls are words filed in the database; no cut-off is given here.

Experiments:
Mus musculus [1] = test: Hepatotoxicity in mouse liver assessed as change in plasma GOT/GPT level at 150 umol/kg, ip; assay type: toxicity, organism-based; details: in vivo
Procedure, shortened: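 Male CD1 mice (30-35 g), compound in saline ip at 150 µmol/kg. Portal vein citrated blood taken at 30, 60 and 120 min. GOT and GPT (U/L) measured in platelet-poor plasma on an automated chemistry analyzer. Four independent experiments, mean ± SEM.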

[2] = molecular target: T1, Coagulation factor X/antithrombin III (Homo sapiens) (UniProt P01008+P00742); test: Inhibition of human antithrombin 3/factor 10a assessed as 125 x 10^-6M CBS31.39 substrate hydrolysis at 0.5 x 10^-3M; assay type: protein-complex assay
[3] = (§1) Anticoagulant activity in human plasma assessed as concentration required to double thrombin time; assay type: functional
Procedure, shortened: (§2)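 Citrated pooled normal human plasma mixed 1:1 with compound in water (final 5 × 10-3 to 0.05 × 10^-3 M) and held 2 min at 37 °C. APTT: reagent added, 6 min at 37 °C, then 25 mmol/L CaCl2. PT: prewarmed PT reagent. TT: prewarmed thrombin (100 U/mL). Clotting read on a coagulometer, duplicate, three days (n = 6). Doubling concentration taken from linear regression of each concentration-response curve.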

[4] = molecular target: Coagulation factor X (Homo sapiens) (UniProt P00742); test: Inhibition of human factor 10a assessed as 25 x 10^-6M chromogenic TH substrate hydrolysis at 0.5 x 10^-3M
Coagulation factor X (Homo sapiens), sequence (P00742 41-179 limits assumed): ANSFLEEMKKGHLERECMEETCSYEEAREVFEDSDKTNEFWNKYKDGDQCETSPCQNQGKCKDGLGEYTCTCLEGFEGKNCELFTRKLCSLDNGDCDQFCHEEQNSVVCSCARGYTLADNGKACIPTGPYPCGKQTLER
Coagulation factor X (Homo sapiens), sequence (P00742 235-488 limits assumed): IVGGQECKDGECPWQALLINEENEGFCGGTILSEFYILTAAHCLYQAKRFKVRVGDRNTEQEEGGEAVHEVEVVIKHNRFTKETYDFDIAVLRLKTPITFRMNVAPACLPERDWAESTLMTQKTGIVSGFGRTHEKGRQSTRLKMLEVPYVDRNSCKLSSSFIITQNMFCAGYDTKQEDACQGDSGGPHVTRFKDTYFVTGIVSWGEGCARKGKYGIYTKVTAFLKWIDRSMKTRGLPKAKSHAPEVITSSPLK
Procedure, shortened: (§3)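 Direct FXa test, with buffer in place of ATIII: compound in water in 50 mM Tris/HCl pH 8.3, 227 mM NaCl, 0.1% BSA, 10 min at 37 °C. Human FXa (0.5 U/mL final) added for 10 min, then CBS 31.39 (25 or 125 × 10^-6 M). Read at 405 nm every 12 s for 20 min. Percent inhibition from initial slope against water control, Michaelis-Menten fit.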

Blood [5] = test: Anticoagulant activity in human whole blood assessed as maximum amplitude at 6.25 x 10^-4M by thromboelastography in presence of intrinsic activators; assay type: functional
Procedure, shortened: (§4)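 Citrated whole blood from healthy donors (1:9 citrate), run within 5 h on a ROTEM analyzer. Compound in saline diluted 1:16 into blood to the final concentration stated; saline control. Intrinsic (InTEM) or extrinsic (ExTEM) activator added. Clot monitored at 37 °C in an oscillating cup-and-pin system for up to 60 min, giving R, K, angle and MA.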

[6] = molecular target: Coagulation factor X (Homo sapiens) (UniProt P00742); test: Inhibition of human factor 10a assessed as 125 x 10^-6M chromogenic TH substrate hydrolysis at 2 x 10^-3M; procedure, shortened: as §3
Mus musculus [7] = test: Anticoagulant activity in mouse assessed as increase in activated partial prothrombin time at 150 umol/kg, ip relative to control; assay type: functional
Procedure, shortened: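 Adult male CD1 mice (30-35 g) given compound in saline ip at 150 µmol/kg, fasted on the day. Citrated portal vein blood taken at 30, 60 and 120 min. APTT measured in platelet-poor plasma. Expressed as ratio to saline-treated mice, mean ± SEM of three experiments.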

[8] = Anticoagulant activity in human plasma assessed as concentration required to double activated partial prothrombin time; assay type: functional; procedure, shortened: as §2
Blood [9] = test: Anticoagulant activity in human whole blood assessed as maximum amplitude at 6.25 x 10^-4M by thromboelastography in presence of extrinsic activators; assay type: functional; procedure, shortened: as §4
[10] = molecular target: Coagulation factor X (Homo sapiens) (UniProt P00742); test: Inhibition of human factor 10a assessed as 25 x 10^-6M chromogenic TH substrate hydrolysis at 1 x 10^-3M; procedure, shortened: as §3
Blood [11] = test: Anticoagulant activity in human whole blood assessed as alpha angle at 6.25 x 10^-4M by thromboelastography in presence of extrinsic activators; assay type: functional; procedure, shortened: as §4
[12] = molecular target: T1, Coagulation factor X/antithrombin III (Homo sapiens); test: Inhibition of human antithrombin 3/factor 10a assessed as 125 x 10^-6M CBS31.39 substrate hydrolysis at 2 x 10^-3M; assay type: protein-complex assay
Blood [13] = test: Anticoagulant activity in human whole blood assessed as clotting formation time at 6.25 x 10^-4M by thromboelastography in presence of extrinsic activators; assay type: functional; procedure, shortened: as §4
[14] = molecular target: T1, Coagulation factor X/antithrombin III (Homo sapiens); test: Inhibition of human antithrombin 3/factor 10a assessed as 125 x 10^-6M CBS31.39 substrate hydrolysis at 1 x 10^-3M; assay type: protein-complex assay
[15] = molecular target: Coagulation factor X (Homo sapiens) (UniProt P00742); test: Inhibition of human factor 10a assessed as 125 x 10^-6M chromogenic TH substrate hydrolysis at 1 x 10^-3M; procedure, shortened: as §3
Blood [16] = test: Anticoagulant activity in human whole blood assessed as clotting time at 6.25 x 10^-4M by thromboelastography in presence of intrinsic activators; assay type: functional; procedure, shortened: as §4
Blood [17] = test: Anticoagulant activity in human whole blood assessed as clotting formation time at 6.25 x 10^-4M by thromboelastography in presence of intrinsic activators; assay type: functional; procedure, shortened: as §4
[18] = Anticoagulant activity in human plasma assessed as concentration required to double prothrombin time; assay type: functional; procedure, shortened: as §2
[19] = Antiplatelet activity against collagen EPI-induced human platelet aggregation assessed as closure time at 6.25 x 10^-4M; assay type: functional
Procedure, shortened: (§5)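 Compound solution added to citrated human whole blood (125 µL into 1875 µL) to the final concentration stated, then run on a PFA-100 in collagen/ADP and collagen/epinephrine cartridges. Closure time is the time until platelets occlude the membrane aperture, in seconds. Mean ± SEM of three independent experiments.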

[20] = molecular target: T1, Coagulation factor X/antithrombin III (Homo sapiens); test: Inhibition of human antithrombin 3/factor 10a assessed as 25 x 10^-6M CBS31.39 substrate hydrolysis at 1 x 10^-3M; assay type: protein-complex assay
Blood [21] = test: Anticoagulant activity in human whole blood assessed as alpha angle at 6.25 x 10^-4M by thromboelastography in presence of intrinsic activators; assay type: functional; procedure, shortened: as §4
[22] = Stability of the compound in human plasma assessed as compound remaining after 3 hrs; assay type: ADME, cell-free; details: read-out: Activity
Procedure, shortened: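 Compound at 25 µM final in human plasma diluted 1:1 with PBS pH 7.4, shaken at 37 °C for 180 min. Time-zero and 180-min samples quenched with TBA buffer and cold acetonitrile, then centrifuged. Supernatant dried, redissolved and analysed by HPLC. Three independent samples per time point.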

Blood [23] = test: Anticoagulant activity in human whole blood assessed as clotting time at 6.25 x 10^-4M by thromboelastography in presence of extrinsic activators; assay type: functional; procedure, shortened: as §4
[24] = molecular target: T1, Coagulation factor X/antithrombin III (Homo sapiens); test: Inhibition of human antithrombin 3/factor 10a assessed as 25 x 10^-6M CBS31.39 substrate hydrolysis at 0.5 x 10^-3M; assay type: protein-complex assay
[25] = molecular target: Coagulation factor X (Homo sapiens) (UniProt P00742); test: Inhibition of human factor 10a assessed as 125 x 10^-6M chromogenic TH substrate hydrolysis at 0.5 x 10^-3M; procedure, shortened: as §3
[26] = Antiplatelet activity against collagen ADP-induced human platelet aggregation assessed as closure time at 6.25 x 10^-4M; assay type: functional; procedure, shortened: as §5
[27] = molecular target: T1, Coagulation factor X/antithrombin III (Homo sapiens); test: Inhibition of human antithrombin 3/factor 10a assessed as 25 x 10^-6M CBS31.39 substrate hydrolysis at 2 x 10^-3M; assay type: protein-complex assay
[28] = molecular target: Prothrombin (Homo sapiens) (UniProt P00734); test: Inhibition of human thrombin
Procedure, shortened: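 Direct thrombin assay without ATIII: compound in water in 50 mM Tris/HCl pH 8.3, 227 mM NaCl, 0.1% BSA, 10 min at 37 °C. Human thrombin (0.06 U/mL final) added for 10 min, then Chromozym TH (178 × 10^-6 M). Read at 405 nm every 12 s for 20 min. Percent inhibition from initial slope against water control. Duplicates on ≥3 days.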

Plasma [29] = test: Anticoagulant activity in human plasma assessed as increase in thrombin time at 5 x 10^-3M relative to control; assay type: functional, cell-free
Procedure, shortened: (§6)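 Citrated pooled normal human plasma, 1:1 with compound in water (water control), held 2 min at 37 °C before coagulometer reading. APTT: reagent, 6 min at 37 °C, then 25 mmol/L CaCl2. PT: prewarmed reagent. TT: prewarmed 100 U/mL thrombin. Ratio is clotting time with compound over time with water. Duplicates repeated on three days (n = 6).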

Plasma [30] = test: Anticoagulant activity in human plasma assessed as increase in prothrombin time at 0.5 x 10^-3M relative to control; assay type: functional; procedure, shortened: as §6
Plasma [31] = test: Anticoagulant activity in human plasma assessed as increase in thrombin time at 0.5 x 10^-3M relative to control; assay type: functional, cell-free; procedure, shortened: as §6
Plasma [32] = test: Anticoagulant activity in human plasma assessed as increase in activated partial prothrombin time at 0.5 x 10^-3M relative to control; assay type: functional; procedure, shortened: as §6
Plasma [33] = test: Anticoagulant activity in human plasma assessed as increase in activated partial prothrombin time at 5 x 10^-3M relative to control; assay type: functional; procedure, shortened: as §6
Plasma [34] = test: Anticoagulant activity in human plasma assessed as increase in prothrombin time at 5 x 10^-3M relative to control; assay type: functional; procedure, shortened: as §6
Homo sapiens = organism: Homo sapiens; test: as §1; assay type: functional; procedure, shortened: as §2
[35] = molecular target: Coagulation factor X (Homo sapiens) (UniProt P00742); test: Inhibition of human factor 10a assessed as 25 x 10^-6M chromogenic TH substrate hydrolysis at 2 x 10^-3M; procedure, shortened: as §3

Structure (SMILES) | inhibition [2] | inhibition [4] | Activity (Blood [5]) | inhibition [6] | 2aPTT [8] | Activity (Blood [9]) | inhibition [10] | Activity (Blood [11]) | inhibition [12] | Time (Blood [13]) | inhibition [14] | inhibition [15] | Time (Blood [16]) | Time (Blood [17]) | 2PT [18] | Time [19] | inhibition [20] | Activity (Blood [21]) | Time (Blood [23]) | inhibition [24] | other results
COc1ccc(-c2cc(=O)c3c(O)cc(O[C@@H]4O[C@H](CO[C@@H]5O[C@@H](C)[C@H](OS(=O)(=O)O)[C@@H](OS(=O)(=O)O)[C@H]5OS(=O)(=O)O)[C@@H](OS(=O)(=O)O)[C@H](OS(=O)(=O)O)[C@H]4OS(=O)(=O)O)cc3o2)cc1O | 28.9% | inactive | 45 mm | 23.4% | 435 µM | 54 mm | inactive | 68 degree | 50.7% | 150 s | 38.7% | inactive | 267 s | 229 s | 2230 µM | 171 s | 22.6% | 57 degree | 49 s | inactive | Activity (Mus musculus [1]): Non-toxic; Activity [3]: > 5000 µM; fold change (FC) (Mus musculus [7]): 1.5; remaining at 3 h [22]: 95%; inhibition [25]: inactive; Time [26]: 162 s; inhibition [27]: 43.7%; inhibition [28]: inactive
COc1ccc(-c2cc(=O)c3c(O)cc(OS(=O)(=O)O)cc3o2)cc1OS(=O)(=O)O |  |  |  |  |  |  |  |  |  |  |  |  |  |  |  |  |  |  |  |  | Activity (Plasma [29]): inactive; fold change (FC) (Plasma [30]): 1.1; Activity (Plasma [31]): inactive; fold change (FC) (Plasma [32]): 1.65
COc1ccc([C@@H]2CC(=O)c3c(O)cc(OS(=O)(=O)O)cc3O2)cc1OS(=O)(=O)O [HESPERETIN 3',7-O-DISULFATE] |  |  |  |  |  |  |  |  |  |  |  |  |  |  |  |  |  |  |  |  | Activity (Plasma [29]): inactive; fold change (FC) (Plasma [33]): 1.1; fold change (FC) (Plasma [34]): 1.2; Activity (Plasma [31]): inactive
COc1ccc([C@@H]2CC(=O)c3c(O)cc(O[C@@H]4O[C@H](CO[C@@H]5O[C@@H](C)[C@H](OS(=O)(=O)O)[C@@H](OS(=O)(=O)O)[C@H]5OS(=O)(=O)O)[C@@H](OS(=O)(=O)O)[C@H](OS(=O)(=O)O)[C@H]4OS(=O)(=O)O)cc3O2)cc1O | 39.7% | inactive | 40 mm | inactive | 413 µM | 59 mm | inactive | 70 degree | 58.1% | 116 s | 46.2% | inactive | 300 s | 214 s | 3620 µM | 167 s | 40.2% | 57 degree | 59 s | 30.5% | Activity (Homo sapiens): inactive; inhibition [35]: inactive; inhibition [25]: inactive; Time [26]: 139 s; inhibition [27]: 49.6%; inhibition [28]: inactive
C[C@H]1O[C@@H](OC[C@@H]2O[C@H](Oc3c(-c4ccc(OCCOS(=O)(=O)O)c(OCCOS(=O)(=O)O)c4)oc4cc(OCCOS(=O)(=O)O)cc(O)c4c3=O)[C@@H](OS(=O)(=O)O)[C@H](OS(=O)(=O)O)[C@H]2OS(=O)(=O)O)[C@@H](OS(=O)(=O)O)[C@@H](OS(=O)(=O)O)[C@@H]1OS(=O)(=O)O | 20.3% | 25.7% | 64 mm | 53.3% | 145 µM | 61 mm | 41.9% | 69 degree | 33.6% | 111 s | 24.8% | 38.8% | 560 s | 122 s | 835 µM | >300 s | 47.6% | 67 degree | 105 s | 28.1% | Activity [3]: 867 µM; inhibition [25]: inactive; Time [26]: 204 s; inhibition [27]: 56%; inhibition [28]: inactive
